According to ChEMBL document CHEMBL2390849, “Glycosylation enhances the anti-migratory activities of isomalyngamide A analogs” (Eur J Med Chem, 2013):
Active and inactive are the calls of the source. No cut-off for these calls is given here.

Experiments:
MDA-MB-231 [1] = assay: Effect on paxillin expression level in human MDA-MB-231 cells after 24 hrs by Western blotting analysis; assay type: functional, cell-based
Outline: (§1)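 Cells treated 24 h with the indicated concentrations. Lysates immunoblotted with antibodies to total FAK, phospho-FAK (Y397), total paxillin and Rac1, with β-actin as internal control. Bands detected by enhanced chemiluminescence.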

MDA-MB-231 [2] = assay: Antimigratory activity against human MDA-MB-231 cells after overnight incubation by Boyden chamber assay; assay type: functional, cell-based
Outline: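 Boyden chamber (8 µm polycarbonate membrane coated with Matrigel, […] as printed). Cells trypsinized into serum-free medium at 2.5 × 10^5 cells/mL containing test agent, placed in upper chamber. Lower chamber holds medium with 5% FBS as chemoattractant. Overnight at 37 °C. Transmigrated cells fixed in methanol, Giemsa-stained, counted in three random fields. IC50 is the mean of three independent experiments.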

MDA-MB-231 [3] = assay: Inhibition of human MDA-MB-231 cell adhesion to collagen 4 after 48 hrs by crystal violet staining-based spectrophotometric analysis; assay type: functional
Outline: (§2)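 Cells pretreated 48 h with compound, trypsinized, and resuspended at 2 × 10^5 cells/mL in DMEM with 0.1% BSA. Added to wells coated overnight at 4 °C with fibronectin or collagen IV ([…] as printed), then blocked with 0.1% BSA. Adhesion 60 min at 37 °C. Adherent cells fixed in 10% formaldehyde and stained with 0.05% crystal violet. Dye extracted, A595 read. Reported as percent of untreated control, triplicate.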

MDA-MB-231 [4] = assay: Inhibition of human MDA-MB-231 cell adhesion to fibronectin at 10 uM after 48 hrs by crystal violet staining-based spectrophotometric analysis relative to control; assay type: functional; conditions: MDA-MB-231, 48 h; outline: as §2
[5] = molecular target: Focal adhesion kinase 1 (Homo sapiens) (UniProt Q05397); assay: Inhibition of FAK phosphorylation at Tyr397 in human MDA-MB-231 cells after 24 hrs by Western blotting analysis; assay type: cell-based; outline: as §1
MDA-MB-231 [6] = assay: Effect on RAC1 expression level in human MDA-MB-231 cells at 10 to 30 uM after 24 hrs by Western blotting analysis; assay type: functional, cell-based; outline: as §1
MDA-MB-231 [7] = assay: Effect on FAK expression level in human MDA-MB-231 cells at 10 to 30 uM after 24 hrs by Western blotting analysis; assay type: functional, cell-based; outline: as §1
MDA-MB-231 [8] = assay: Inhibition of human MDA-MB-231 cell adhesion to fibronectin at 30 uM after 48 hrs by crystal violet staining-based spectrophotometric analysis relative to control; assay type: functional; conditions: MDA-MB-231, 48 h; outline: as §2
MDA-MB-231 [9] = assay: Antimigratory activity against human MDA-MB-231 cells at 25 uM after 24 hrs by scratch wound healing assay; assay type: functional, cell-based
Outline: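 Cells grown overnight at 37 °C to a confluent monolayer in duplicate wells, then scratched with a pipette tip. Migration into the wound photographed at 0 and 24 h at 100× magnification.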

MDA-MB-231 [10] = assay: Cytotoxicity against human MDA-MB-231 cells at 10 to 30 uM after 48 hrs by MTT assay; assay type: functional, cell-based
MDA-MB-231 [11] = assay: Inhibition of human MDA-MB-231 cell invasion at 20 to 30 uM after 24 hrs by Transwell assay; assay type: functional, cell-based
Outline: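 Transwell inserts with 8 µm pores precoated with Matrigel. Cells seeded at 8 × 10^4 cells/mL in serum-free medium with compound or DMSO, 24 h. Lower wells hold 5% FBS-containing medium as chemoattractant. Invaded cells fixed and stained, then counted in three random fields. Run in triplicate, expressed as percent of untreated control.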

MDA-MB-231 [12] = assay: Inhibition of human MDA-MB-231 cell adhesion to fibronectin after 48 hrs by crystal violet staining-based spectrophotometric analysis; assay type: functional; outline: as §2
MDA-MB-231 [13] = assay: Inhibition of human MDA-MB-231 cell adhesion to fibronectin at 20 uM after 48 hrs by crystal violet staining-based spectrophotometric analysis relative to control; assay type: functional; conditions: MDA-MB-231, 48 h; outline: as §2
MDA-MB-231 [14] = assay: Inhibition of human MDA-MB-231 cell adhesion to fibronectin at 10 to 30 uM after 48 hrs by crystal violet staining-based spectrophotometric analysis relative to control; assay type: functional; outline: as §2

Chain of Focal adhesion kinase 1 (Homo sapiens) (Q05397 2-1052 limits assumed): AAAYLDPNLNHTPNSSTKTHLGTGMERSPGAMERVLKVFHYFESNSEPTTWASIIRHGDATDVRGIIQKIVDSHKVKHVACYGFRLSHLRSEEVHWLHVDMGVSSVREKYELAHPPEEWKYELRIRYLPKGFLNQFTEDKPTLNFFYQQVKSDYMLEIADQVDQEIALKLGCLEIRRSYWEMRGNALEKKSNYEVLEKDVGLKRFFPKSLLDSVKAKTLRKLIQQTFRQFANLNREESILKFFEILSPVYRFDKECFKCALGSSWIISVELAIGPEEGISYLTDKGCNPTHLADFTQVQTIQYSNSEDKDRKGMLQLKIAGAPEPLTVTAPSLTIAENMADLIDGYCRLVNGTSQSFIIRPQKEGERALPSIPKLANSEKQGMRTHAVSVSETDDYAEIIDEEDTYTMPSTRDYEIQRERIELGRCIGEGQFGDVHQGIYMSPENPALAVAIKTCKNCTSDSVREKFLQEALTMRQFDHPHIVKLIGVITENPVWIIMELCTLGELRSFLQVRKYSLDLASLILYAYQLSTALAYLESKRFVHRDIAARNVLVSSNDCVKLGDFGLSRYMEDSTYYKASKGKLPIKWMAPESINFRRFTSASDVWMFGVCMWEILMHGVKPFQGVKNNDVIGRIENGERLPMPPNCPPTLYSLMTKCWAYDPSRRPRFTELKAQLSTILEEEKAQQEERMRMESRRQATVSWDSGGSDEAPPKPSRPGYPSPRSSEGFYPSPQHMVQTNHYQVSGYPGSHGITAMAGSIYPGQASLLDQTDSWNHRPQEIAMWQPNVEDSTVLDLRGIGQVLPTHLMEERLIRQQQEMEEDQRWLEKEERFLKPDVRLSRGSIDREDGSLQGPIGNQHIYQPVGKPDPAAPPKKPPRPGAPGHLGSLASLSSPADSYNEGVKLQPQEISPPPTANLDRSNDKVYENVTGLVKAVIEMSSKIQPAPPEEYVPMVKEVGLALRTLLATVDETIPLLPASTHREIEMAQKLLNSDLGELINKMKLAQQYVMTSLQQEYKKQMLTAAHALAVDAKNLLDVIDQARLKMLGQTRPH

Row | SMILES | Activity (MDA-MB-231 [1]) | Activity (MDA-MB-231 [2]) | IC50 (MDA-MB-231 [2]) [µM] | inhibition (MDA-MB-231 [3]) | adhesion % at 10 µM (MDA-MB-231 [4]) [%] | inhibition [5] | Activity (MDA-MB-231 [6]) | Activity (MDA-MB-231 [7]) | adhesion % at 30 µM (MDA-MB-231 [8]) [%] | Activity (MDA-MB-231 [9]) | Activity (MDA-MB-231 [10]) | inhibition (MDA-MB-231 [11]) | inhibition (MDA-MB-231 [12]) | adhesion % at 20 µM (MDA-MB-231 [13]) [%] | inhibition (MDA-MB-231 [14])
1 | CCCCCCCCCCCCCC(=O)NCCNC(=O)C(C)(C)C(=O)NCCO[C@@H]1O[C@H](COC(C)=O)[C@H](OC(C)=O)[C@H](OC(C)=O)[C@H]1OC(C)=O | Dose-dependent effect | Dose-dependent effect | 11.8 | Dose-dependent effect | 79 | Dose-dependent effect | inactive | inactive | 58 | Active | inactive | Active | Dose-dependent effect | 69 | 
2 | CCCCCCCCCCCCCC(=O)NCCNC(=O)C(C)(C)C(=O)NCC(=O)O |  |  |  |  |  |  |  |  |  | Active | inactive | Active |  |  | Active
3 | CCCCCCCCCCCCCC(=O)NCCNC(=O)C(C)(C)C(=O)NCCO[C@@H]1O[C@H](COC(C)=O)[C@@H](O[C@@H]2O[C@H](COC(C)=O)[C@H](OC(C)=O)[C@H](OC(C)=O)[C@H]2OC(C)=O)[C@H](OC(C)=O)[C@H]1OC(C)=O |  |  | > 50 | Dose-dependent effect |  |  |  |  |  | Active | inactive | Active | Dose-dependent effect |  | 
4 | CCCCCCCCCCCCCC(=O)NCCNC(=O)C(C)(C)C(=O)NCCO[C@H]1O[C@H](COC(C)=O)[C@@H](OC(C)=O)[C@H](OC(C)=O)[C@@H]1OC(C)=O | Dose-dependent effect | Dose-dependent effect | 11.7 | Dose-dependent effect |  | Dose-dependent effect | inactive | inactive |  | Active | inactive | Active | Dose-dependent effect |  | 
